Measured values: ChEMBL document CHEMBL1153115, “Synthesis, antimalarial activity and cytotoxicity of 4-aminoquinoline-triazine conjugates” (Bioorg Med Chem Lett, 2010)

Columns and labels:
Plasmodium falciparum [1] = assay: Antiplasmodial activity against chloroquine-sensitive Plasmodium falciparum D6 by LDH release assay; assay type: functional, organism-based
Plasmodium falciparum [2] = assay: Antiplasmodial activity against chloroquine-resistant Plasmodium falciparum W2 by LDH release assay; assay type: functional, organism-based
[3] = Selectivity index, IC50 for african green monkey (Cercopithecus aethiops) Vero cells to IC50 for chloroquine-sensitive Plasmodium falciparum D6; assay type: functional
In short: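 The selectivity index of antimalarial activity was calculated from Vero cell cytotoxicity relative to the antiplasmodial IC50 against each P. falciparum clone (D6 or W2).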

[4] = Cytotoxicity against pig LLC-PK11 cells; assay type: cell-based; conditions: Sus scrofa
In short: (§1)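 Cytotoxicity was run in parallel on three mammalian lines: LLC-PK11 (pig kidney epithelial cells), HepG2 (human hepatoma cells) and Vero (monkey kidney […]). Compounds with no cytotoxicity up to the highest tested concentration, 48, were recorded as NC.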

HepG2 = assay: Cytotoxicity against human HepG2 cells; assay type: cell-based; in short: as §1
Vero = assay: Cytotoxicity against african green monkey Vero cells; assay type: cell-based; conditions: Chlorocebus sabaeus; in short: as §1
[5] = Selectivity index, IC50 for african green monkey (Cercopithecus aethiops) Vero cells to IC50 for chloroquine-resistant Plasmodium falciparum W2

In the case of `COc1cc(Nc2nc(NCCCNc3ccnc4cc(Cl)ccc34)nc(N3CCOCC3)n2)cc(OC)c1`, the IC50 (Plasmodium falciparum [1]) is reported as 250 nM, the IC50 (Plasmodium falciparum [2]) is reported as 220 nM and the “Selectivity Index” value [3] is reported as 130.8. For the same compound, the IC50 [4] was 8300 nM, the IC50 (HepG2) was 25400 nM and the IC50 (Vero) was 32700 nM. The “Selectivity Index” value [5] was 148.6.
With `Clc1ccc2c(NCCCNc3nc(NC4CCCCC4)nc(N4CCCCC4)n3)ccnc2c1` the IC50 (Plasmodium falciparum [1]) was 1740 nM, the IC50 (Plasmodium falciparum [2]) was 2220 nM and the “Selectivity Index” value [3] was 19.7. For the same compound, the IC50 [4] was 10500 nM, the IC50 (HepG2) was 8300 nM and the IC50 (Vero) was 34300 nM. For the same compound, the “Selectivity Index” value [5] was 15.4.
In the case of `C[C@@H]1CC[C@H]2[C@@H](C)C(=O)O[C@@H]3O[C@@]4(C)CC[C@@H]1[C@]32OO4` [ARTEMISININ], the IC50 (Plasmodium falciparum [1]) is reported as 30 nM, the IC50 (Plasmodium falciparum [2]) is reported as 25 nM and the “Selectivity Index” value [3] is reported as over 500. For the same compound, the “Selectivity Index” value [5] was over 670.
With `COc1cccc2c1C(=O)c1c(O)c3c(c(O)c1C2=O)C[C@@](O)(C(=O)CO)C[C@@H]3O[C@H]1C[C@H](N)[C@H](O)[C@H](C)O1` [DOXORUBICIN] the IC50 [4] was 850 nM, the IC50 (HepG2) was 420 nM and the IC50 (Vero) was 20000 nM.
